From ChEMBL document CHEMBL5674867, “The SUV39H1 inhibitor chaetocin induces differentiation and shows synergistic cytotoxicity with other epigenetic drugs in acute myeloid leukemia cells” (Blood Cancer J, 2015)
Calls of active or inactive are those of the source. No cut-off for these calls is given here.

Experiments:
[1] = system: U-937; experiment: Induction of myeloid differentiation in human U-937 cells at 20 nM in combination with 0.5 uM SAHA measured after 12 hrs by Liu's staining method; assay type: functional, cell-based
Summary of the method: (§1)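 Cells received single epigenetic inhibitors or combinations and were collected by cytospin. After Liu's staining (reagent A 1 min, reagent B 2.5 min), differentiated cells were counted under a light microscope. Mean ± s.e. of three independent experiments.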

[2] = system: KG-1a; experiment: Induction of myeloid differentiation in human KG-1a cells at 20 nM in combination with 0.5 uM SAHA measured after 12 hrs by Liu's staining method; assay type: functional, cell-based; summary of the method: as §1
[3] = system: HL-60; experiment: Induction of myeloid differentiation in human HL-60 cells at 20 nM in combination with 0.5 uM SAHA measured after 12 hrs by Liu's staining method; assay type: functional, cell-based; summary of the method: as §1
[4] = system: U-937; experiment: Induction of myeloid differentiation in human U-937 cells at 20 uM assessed as increase in CD11b mRNA expression measured after 48 hrs by RT-PCR assay; assay type: functional, cell-based
Summary of the method: (§2)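 Cells exposed for 48 h (KG-1a in IMDM/15% FBS; HL-60 and U937 in RPMI/10% FBS). Total RNA extracted, 1 µg reverse transcribed, CD11b quantified by SYBR green real-time PCR normalised to actin. Cycling was 30 cycles of 95 °C, 60 °C and 72 °C, 45 s each. Mean ± s.e. of three independent experiments, compared with untreated control.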

[5] = system: HL-60; experiment: Induction of myeloid differentiation in human HL-60 cells at 20 uM assessed as increase in CD11b mRNA expression measured after 48 hrs by RT-PCR assay; assay type: functional, cell-based; summary of the method: as §2
[6] = system: KG-1a; experiment: Cytotoxicity against human KG-1a cells assessed as decrease in cell viability measured after 48 hrs by MTT assay; assay type: functional, cell-based
[7] = system: U-937; experiment: Cytotoxicity against human U-937 cells assessed as decrease in cell viability measured after 24 hrs by MTT assay; assay type: functional, cell-based; conditions: U-937, 24 h
Summary of the method: (§3)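 MTT viability read 24 h after exposure over a low concentration range (0–25 μM for one inhibitor, 0–100 for the other as printed). IC50 was derived for each line. Culture: HL-60 and U937 in RPMI + 10% FBS, KG-1a in IMDM + 15% FBS.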

[8] = system: KG-1a; experiment: Cytotoxicity against human KG-1a cells assessed as decrease in cell viability measured after 24 hrs by MTT assay; assay type: functional, cell-based; summary of the method: as §3
[9] = system: HL-60; experiment: Cytotoxicity against human HL-60 cells assessed as decrease in cell viability measured after 48 hrs by MTT assay; assay type: functional, cell-based; conditions: HL-60, 48 h
[10] = system: KG-1a; experiment: Induction of myeloid differentiation in human KG-1a cells at 20 uM assessed as increase in CD11b mRNA expression measured after 48 hrs by RT-PCR assay; assay type: functional, cell-based; summary of the method: as §2
[11] = system: U-937; experiment: Cytotoxicity against human U-937 cells assessed as decrease in cell viability measured after 48 hrs by MTT assay; assay type: functional, cell-based; conditions: U-937, 48 h
[12] = system: HL-60; experiment: Cytotoxicity against human HL-60 cells assessed as decrease in cell viability measured after 24 hrs by MTT assay; assay type: functional, cell-based; conditions: HL-60, 24 h; summary of the method: as §3
[13] = system: U-937; experiment: Cytotoxicity against human U-937 cells at 20 nM assessed as decrease in cell viability in combination with 0.5 uM SAHA measured after 24 hrs by MTT assay; assay type: functional
[14] = system: HL-60; experiment: Cytotoxicity against human HL-60 cells at 20 nM assessed as decrease in cell viability in combination with 0.5 uM SAHA measured after 24 hrs by MTT assay; assay type: functional
[15] = system: KG-1a; experiment: Cytotoxicity against human KG-1a cells at 20 nM assessed as decrease in cell viability in combination with 0.5 uM SAHA measured after 24 hrs by MTT assay; assay type: functional
[16] = system: HL-60; experiment: Induction of myeloid differentiation in human HL-60 cells at 0.5 uM measured after 12 hrs by Liu's staining method; assay type: functional, cell-based
Summary of the method: (§4)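 Cells treated for 12 h, spun onto slides by cytospin, stained with Liu's reagent A for 1 min and then reagent B for 2.5 min. Morphology read by light microscopy. KG-1a was grown in IMDM with 15% FBS; HL-60 and U937 in RPMI with 10% FBS.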

[17] = system: U-937; experiment: Induction of myeloid differentiation in human U-937 cells at 0.5 uM measured after 12 hrs by Liu's staining method; assay type: functional, cell-based; summary of the method: as §4
[18] = system: KG-1a; experiment: Induction of myeloid differentiation in human KG-1a cells at 0.5 uM measured after 12 hrs by Liu's staining method; assay type: functional, cell-based; summary of the method: as §4

| SMILES | IC50 [6] [µM] | IC50 [7] [µM] | IC50 [8] [µM] | IC50 [9] [µM] | IC50 [11] [µM] | IC50 [12] [µM] | further results |
| --- | --- | --- | --- | --- | --- | --- | --- |
| CN1C(=O)[C@@]23C[C@]4([C@]56C[C@@]78SS[C@@](CO)(C(=O)N7[C@H]5Nc5ccccc56)N(C)C8=O)c5ccccc5N[C@@H]4N2C(=O)[C@]1(CO)SS3.O=C(CCCCCCC(=O)Nc1ccccc1)NO |  |  |  |  |  |  | Activity [1]: inactive; Activity [2]: inactive; Activity [3]: inactive |
| COc1cc2c(NC3CCN(C(C)C)CC3)nc(C3CCCCC3)nc2cc1OCCCN1CCCC1 | 22.4 | 21.4 | 26.5 | 23.8 | 19.7 | 27.4 | Activity [4]: inactive; Activity [5]: inactive; Activity [10]: inactive |
| CN1C(=O)[C@@]23C[C@]4([C@]56C[C@@]78SS[C@@](CO)(C(=O)N7[C@H]5Nc5ccccc56)N(C)C8=O)c5ccccc5N[C@@H]4N2C(=O)[C@]1(CO)SS3 [CHAETOCIN] | 9.5e-05 | 9.6e-05 | 0.000103 | 0.000127 | 8.2e-05 | 0.000153 | Activity [13]: 20%; Activity [14]: 40%; Activity [15]: 40% |
| O=C(CCCCCCC(=O)Nc1ccccc1)NO |  |  |  |  |  |  | Activity [16]: Active; Activity [17]: Active; Activity [18]: Active |
